Sampled rows, rich in hits. Any-hit rate of the full collection: about 2.3%.
DNMT1 block: human DNMT1 methyltransferase inhibitors, primary screen, biochemical, molecular beacon, fluorescence, HinP1I cleavage, uHTS | DNA (cytosine-5)-methyltransferase 1 (Homo sapiens), P26358 | 360,000 compounds, 0.83% hits | inhibition (reported as % activation of signal), % at 10 µM; in the data active = inhibition above about 50%
Rpn11 block: Rpn11 (PSMD14) deubiquitinase inhibitors, primary screen, biochemical, fluorescence polarization, uHTS | human 26S proteasome, Ub4-pepOG fluorescence polarization; 20S core pre-blocked with epoxomicin | inhibition, % at 20 µM | 360,000 compounds, 0.59% hits;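 active = inhibition at 20 µM, scaled to each plate's controls, above about 33%, limit read from the data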
Target sequence (O00487 whole entry, looked up): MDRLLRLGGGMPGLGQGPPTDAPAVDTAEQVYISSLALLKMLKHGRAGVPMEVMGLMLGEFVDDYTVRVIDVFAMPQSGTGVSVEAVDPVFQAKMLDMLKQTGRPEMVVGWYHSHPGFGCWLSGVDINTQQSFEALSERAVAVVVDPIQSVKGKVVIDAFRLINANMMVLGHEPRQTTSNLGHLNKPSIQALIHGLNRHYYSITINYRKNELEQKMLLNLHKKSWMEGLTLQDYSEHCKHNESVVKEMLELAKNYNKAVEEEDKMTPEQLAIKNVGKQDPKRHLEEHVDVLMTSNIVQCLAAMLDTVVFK
SUMO1 PPI mod: modulators of SUMO1 protein-protein interactions, primary screen, biochemical, uHTS; AID 602429, 2012; SUMO1 binding to a labelled peptide, TR-FRET, 1 h; inhibition, % at 20 µM; Small ubiquitin-related modifier 1 (Homo sapiens), P63165; 360,000 compounds, 0.33% hits; in the data active = inhibition above about 37%
Scp1 inh: Scp-1 phosphatase inhibitors, primary screen, biochemical, colorimetric, uHTS | Recombinant Scp1, phosphopeptide, malachite green phosphate absorbance | Carboxy-terminal domain RNA polymerase II polypeptide A small phosphatase 1 (Homo … | inhibition, % at 20 µM | 340,000 compounds, 0.88% hits | AID 493091, 2011;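 active = inhibition above about 50% at 20 µM, limit read from the data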
Target sequence (Q9GZU7 76-261 limits assumed): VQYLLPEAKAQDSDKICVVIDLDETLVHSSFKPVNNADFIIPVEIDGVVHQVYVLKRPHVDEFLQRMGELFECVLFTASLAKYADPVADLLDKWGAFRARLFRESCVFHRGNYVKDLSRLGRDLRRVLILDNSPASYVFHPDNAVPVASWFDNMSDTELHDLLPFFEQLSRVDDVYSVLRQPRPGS
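System: SCP-1 catalytic domain; Reagent: Phospho 17-mer peptide substrate; Doses: one concentration, 20 µM, with 1.0% DMSO; Incubation: 45 min room-temperature reaction, 5 min colour, 30 min stabiliser; Signal: Phosphate-binding colour reagent, absorbance read at 630 nm.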
LMPTP inh: LMPTP phosphatase inhibitors, primary screen, biochemical, fluorescence intensity, uHTS. Low molecular weight phosphotyrosine protein phosphatase (Homo sapiens), P24666. recombinant LMPTP-A, OMFP fluorogenic substrate. inhibition, % at 20 µM. 360,000 compounds, 0.22% hits. AID 651560, 2012;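 active = compounds that cut the enzyme signal by at least half of the control window in the single-dose screen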
Target sequence (P24666 whole entry, looked up): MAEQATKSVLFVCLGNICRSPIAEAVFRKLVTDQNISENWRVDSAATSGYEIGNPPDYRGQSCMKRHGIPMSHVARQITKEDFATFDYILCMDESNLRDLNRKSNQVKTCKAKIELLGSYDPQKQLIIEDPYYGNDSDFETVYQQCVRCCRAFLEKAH
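Assay system: LMPTP-A, protein tyrosine phosphatase of low molecular weight / Medium: pH 6.0 Bis-Tris buffer with DTT and Triton X-100 / Schedule: 50 min enzyme reaction at room temperature, protected from light / Measured by: endpoint fluorescence intensity from OMFP dephosphorylation / Read-out basis: % inhibition relative to no-enzyme and uninhibited control wells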
STEP block: STEP phosphatase inhibitors, primary screen, biochemical, fluorescence intensity, uHTS; Tyrosine-protein phosphatase non-receptor type 5 (Homo sapiens), P54829; recombinant STEP, OMFP fluorogenic substrate; inhibition, % at 20 µM; 360,000 compounds, 0.25% hits; AID 588621, 2011;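 active = inhibition at 20 µM, scaled per plate between control wells, above about 37%, limit read from the data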
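Assay system: isolated STEP enzyme. Buffer or medium: pH 6.0 Bis-Tris with DTT and Tween 20. Also added: fluorogenic phosphatase substrate OMFP at 25 µM final. Dosing: 20 µM, 1% DMSO. Timing: 20 min reaction, room temperature, in the dark. Measured by: fluorescence intensity, excitation 480 nm, emission 540 nm. Evaluation: normalized % inhibition.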
Scp-1 conf: Scp-1 phosphatase inhibitors, retest, confirmation, biochemical, colorimetric, single concentration. shares compounds with Scp1 inh. AID 540281, 2011. 2,500 compounds, 61% hits. recombinant SCP-1 catalytic domain, phosphate release, malachite green absorbance. inhibition, % at 20 µM
Scp-1 MG ctr: colorimetric readout interference by compounds, confirmation, artefact control for Scp-1 inhibitor project, biochemical, single concentration; shares compounds with Scp1 inh; Colorimetric interference counterscreen, malachite green absorbance 630 nm; apparent inhibition (interference), % at 20 µM; 2,500 tested, under 10 active;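 also: compounds added after enzyme reaction finished so only phosphate colour detection is probed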
Scp1 DSF: Scp-1 binding by thermal shift, confirmation, orthogonal assay for Scp-1 inhibitor project, biophysical, differential scanning fluorimetry; 1,500 compounds, 25% hits; shares compounds with Scp1 inh; Recombinant SCP1, Sypro Orange thermal shift Tm; thermal shift relative to vanadate control, % at 40 µM;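 active = substances whose mean melting-temperature shift, as a percentage of the reference inhibitor's shift, reaches about 5.3%, limit read from the data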
A number is an active result; – = inactive; · = no result given.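 The calls were made as follows, unless noted: active = inhibition of at least 30% at 20 µM; inactive = the rest.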

SMILES	DNMT1 block	Rpn11 block	SUMO1 PPI mod	Scp1 inh	LMPTP inh	STEP block	Scp-1 conf	Scp-1 MG ctr	Scp1 DSF
Cc1c(O)cc2c(c1O)C(=O)CC(c1ccc(O)cc1)O2 (stereo unspecified)	–	–	–	58.3	–	–	45.3	–	6.2
O=C(Nc1ccc(S(=O)(=O)Nc2nccs2)cc1)c1nn(-c2ccccc2)ccc1=O	–	–	–	75	–	–	71	–	6.8
Brc1ccc(-c2nn3c(-c4ccccn4)nnc3s2)o1	–	–	–	72.0	–	–	50.3	–	–
CC(C)Oc1ccc(CNS(=O)(=O)c2csc(C(N)=O)c2)cc1	–	–	–	–	–	–	–	–	·
Cc1c(CN(C)C)c2c(n1C)C(=O)c1ccc(Br)cc1-2	–	–	–	–	–	–	·	·	·
Cc1cc(C(F)F)n2nc(C(=O)Nc3sc4c(c3C(N)=O)CCC4)nc2n1	–	–	–	61	–	–	55	–	–
CCOC(=O)C1=C(C)N(CCO)C(=O)NC1c1cccc(O)c1 (stereo unspecified)	–	–	–	–	–	–	·	·	·
Clc1cccc(CNc2ccn3nc(-c4ccccc4)cc3n2)c1	–	–	–	·	–	–	·	·	·
COc1ccccc1C(=O)Nc1c2c(nn1-c1cccc(C)c1C)CS(=O)(=O)C2	–	–	–	72.8	–	–	46.4	–	–
CCCCC1CCC(C(=O)N(CCC(C)C)c2c(N)n(CCCC)c(=O)[nH]c2=O)CC1 (stereo unspecified)	–	–	–	·	–	–	·	·	·
CCCN1C(=O)c2cc(C(=O)NC3CCCCCC3)ccc2C1O (stereo unspecified)	–	–	–	60	–	–	–	–	·
Cc1cc(C)n2nc(C(=O)OCC(=O)c3cc(C)n(C)c3C)nc2n1	–	–	–	52.3	–	–	57.9	–	–
CCOC(=O)N1CCN(c2c(NCCOC)c(=O)c2=O)CC1	–	–	–	–	–	–	·	·	·
CCOc1ccc(CNC(=O)Cn2nc(C)c3c(C)n(-c4ccc(C)cc4)nc3c2=O)cc1	–	–	–	85	–	–	62	–	–
O=C(c1cc(Br)ccc1O)N1CCN(S(=O)(=O)Cc2ccccc2)CC1	–	–	–	–	–	–	·	·	·
COc1ccc(CNC(=O)CSc2nnc3c(n2)[nH]c2ccc(F)cc23)cc1	–	–	–	62.2	–	–	31.1	–	–
COc1ccc(-c2[nH]ncc2CN(CCO)Cc2cccs2)c(F)c1	–	–	–	–	–	–	·	·	·
COc1ccccc1N(CC(=O)N1CCCC1)S(=O)(=O)c1cc([N+](=O)[O-])ccc1Cl	–	–	–	–	–	–	·	·	·
CC1=NN(c2nc(-c3ccc(C)cc3)cs2)C(=O)C1N=Nc1ccccc1O (stereo unspecified)	–	–	–	58	–	–	71	–	7.4
COc1ccc(CNC(=O)CSc2nnc3c(n2)[nH]c2ccc(OC)cc23)cc1	–	–	–	64.8	–	–	69.7	–	–
Cc1ccc(CNC(=O)c2ccc3c(=O)c(O)c(-c4ccc(C)cc4)[nH]c3c2)cc1	–	–	–	55.8	–	–	51.3	–	–
CCCOC1CCCN(Cc2nc(-c3ccc(C(=O)OC)cc3)no2)C1 (stereo unspecified)	–	–	–	–	–	–	·	·	·
Nc1nnc(CC(=O)N/N=C/c2ccc(-c3cccc(C(=O)O)c3)o2)s1	–	–	–	54	–	–	45	–	–
COc1ccc(NC(=O)CN(C)S(=O)(=O)c2ccc3c(c2)n(C)c(=O)c(=O)n3C)cc1	–	–	–	–	–	–	·	·	·
CCc1c(C)c2ccc(OC(C)C(=O)NC(Cc3c[nH]c4ccc(O)cc34)C(=O)O)c(C)c2oc1=O (stereo unspecified)	–	–	–	–	–	–	·	·	·
SMILES	DNMT1 block	Rpn11 block	SUMO1 PPI mod	Scp1 inh	LMPTP inh	STEP block	Scp-1 conf	Scp-1 MG ctr	Scp1 DSF
Cn1c(SCC(=O)c2ccc(O)c(O)c2)nnc1-c1cccs1	–	–	–	67.2	–	–	50.4	–	–
COc1ccc(CNC(=O)CN2CCN(S(=O)(=O)c3ccccc3)CC2)cc1	–	–	–	–	–	–	·	·	·
O=C(CCS(=O)(=O)c1ccc(Br)cc1)Nc1ccc(Cl)cc1F	–	–	–	–	–	–	·	·	·
Cc1c(CCC(=O)O)c(=O)oc2cc(OCc3ccccc3Br)ccc12	–	–	–	83	–	–	76	–	–
CCOc1ccccc1NC(=O)Cn1cnc2c(nnn2-c2cccc(OC)c2)c1=O	–	–	–	71	–	–	58	–	–
NS(=O)(=O)c1cccc(C(=O)N2CCCc3ccccc32)c1	–	–	–	·	–	–	·	·	·
O=C(CCCc1nc(-c2ccccc2)no1)NCc1cccnc1	–	–	–	70	–	–	–	–	·
OCCN1CCN(c2cc(-c3ccc4ccccc4c3)nc3ccnn23)CC1	–	–	–	·	–	–	·	·	·
O=C(Nc1ccc2c(c1)OCCO2)C1CCCN1S(=O)(=O)c1cccc2cccnc12 (stereo unspecified)	–	–	–	57	–	–	–	–	·
COC(=O)[C@]12CCCCC=C1N(Cc1ccc3c(c1)OCO3)C(=O)[C@H](CC(=O)N1CCSCC1)C2	·	·	–	·	–	·	·	·	·
COc1ccc(-n2nc(C(=O)NCC(=O)NCCCN3CCOCC3)c3ccccc3c2=O)cc1OC	–	–	–	–	–	–	·	·	·
COc1ccc(NC(=O)N(C)C[C@H]2Oc3c(NC(=O)c4ccncc4)cccc3C(=O)N([C@H](C)CO)C[C@@H]2C)cc1	–	–	–	61	–	–	–	–	·
Cc1c(CCC(=O)O)c(=O)oc2cc(OCc3cccc(F)c3)ccc12	–	–	–	–	–	–	·	·	·
NC(=O)C[n+]1cccc(C(=O)Nc2ccccc2)c1	–	–	–	90.2	–	–	–	–	·

Source: PubChem (Sanford-Burnham Center for Chemical Genomics)
